# Experimental data from different studies.
# Compare with care: the assays were run in different laboratories.
# Action: inhibitor
# rep main protease: Replicase polyprotein 1ab, main protease (rep, Severe acute respiratory syndrome coronavirus 2, UniProt P0DTD1)
# rep papain-like protease: Replicase polyprotein 1ab, papain-like protease (rep, Severe acute respiratory syndrome coronavirus 2, UniProt P0DTD1)
Compound,target,test,test system,conditions,inhibition
O=C1C=CC(=O)c2c(O)cccc21,rep main protease,enzyme activity,,0.1 µM,20.3%
CCc1ccc(C2C(c3ccccc3)=C(O)C(=O)N2c2ccc(Cl)cc2)cc1 (centres unmarked),rep main protease,enzyme activity,,20 µM,16.8%
Cn1c(C(=O)Nc2ccc3c(c2)OCCO3)cc2c(=O)n3ccccc3nc21,rep main protease,enzyme activity,,1 µM,31%
CC[PH](CC)(CC)[Au][S][C@@H]1O[C@H](COC(C)=O)[C@@H](OC(C)=O)[C@H](OC(C)=O)[C@H]1OC(C)=O,rep main protease,enzyme activity,,20 µM,100%
Cc1ncc(/C=C\C(=O)N2C[C@@H](NC(=O)c3ccc[nH]c3=O)CC3(CCOCC3)C2)c(=O)[nH]1,rep main protease,enzyme activity,,5 µM,15.5%
CCC(=O)Oc1cccc2c1C(=O)C=CC2=O,rep main protease,enzyme activity,,10 µM,102%
CC(C)C[C@H](NC(=O)[C@@H](NC(=O)OCc1ccccc1)C(C)(C)C)C(=O)N(C)N(C#N)CCC(N)=O,rep main protease,"enzyme activity, fluorescence",,"50 µM, pH 7.2",100%
Clc1nc2ccccc2cc1/C=N\c1ccc(-c2nc3ccccc3[nH]2)cc1,rep papain-like protease,enzyme activity,,10 µM,3.9%
O=C(Nc1ccccc1F)c1cc2c(=O)n3ccccc3nc2n1Cc1ccccc1,rep main protease,enzyme activity,,1 mM,71%
O=C(O)c1ccc(O)c(O)c1,rep main protease,"enzyme activity, FRET",,"10 µM, 10 min",< 25%
COc1cccc2c1C(=O)C(C(C)=O)=CC2=O,rep main protease,enzyme activity,,0.1 µM,35.2%
COc1cc([C@H]2OC[C@H]3[C@@H]2CO[C@H]3c2ccc(OC)c(OC)c2)ccc1O,rep papain-like protease,enzyme activity,,50 µM,8.5%
Oc1cc2c(cc1O)[C@H]1c3ccccc3CN[C@@H]1CC2 (racemic),rep main protease,enzyme activity,,20 µM,-15.1%
Clc1nc2ccccc2cc1/C=N\c1ccc(Br)nc1,rep papain-like protease,enzyme activity,,100 µM,6.2%
O=C(O)c1cc(N(Cc2ccccc2O)Cc2cc(O)ccc2O)ccc1O,rep main protease,enzyme activity,,20 µM,-1.57%
COC(=O)C1=CO[C@@H](O[C@@H]2O[C@H](CO)[C@@H](O)[C@H](O)[C@H]2O)[C@@H]2[C@@H](C)[C@@H](O)C[C@H]12,rep main protease,enzyme activity,,100 µM,10.6%
COc1cc(O)c2c(=O)c(O)c(-c3ccc(O)c(O)c3)oc2c1,rep main protease,enzyme activity,,20 µM,52%
c1cc(CN2CCCNCCNCCCNCC2)ccc1CN1CCCNCCNCCCNCC1,rep main protease,enzyme activity in cells,HEK-293T,20 µM,-0.49%
COCOc1cc(C)cc2c1C(=O)C=CC2=O,rep main protease,enzyme activity,,1 µM,4.6%
CN(C(=O)[C@H](Cc1ccccc1)NC(=O)OCc1ccccc1)N(C#N)CCC(N)=O,rep main protease,"enzyme activity, fluorescence",,"50 µM, pH 7.2",100%
O=C(O)[C@]1(O)C[C@@H](O)[C@@H](O)[C@H](O)C1,rep main protease,"enzyme activity, FRET",,"10 µM, 10 min",< 25%
C/N=c1\nc(-c2ccccc2)n(-c2ccccc2)s1,rep main protease,enzyme activity,,20 µM,96.7%
C[C@@H]1O[C@@H](O[C@@H]2[C@@H](O)[C@H](OCCc3ccc(O)c(O)c3)O[C@H](CO)[C@H]2OC(=O)/C=C/c2ccc(O)c(O)c2)[C@H](O)[C@H](O)[C@H]1O,rep main protease,enzyme activity,,10 µM,34.6%
